Hits are enriched below; roughly 4.8% of the tested compounds scored in any of these assays.
GRIN3A LBD mod: NR3A (human) ligand-binding domain modulation. Tm shift relative to glycine control, % at 25 µM. 2.5% of 340,000 active. NR3A LBD differential scanning fluorimetry, Tm shift; 0% = protein alone, 100% = glycine-bound protein;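 active means melting temperature shift of at least 10% of the positive control shift, at one fixed dose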
PAFAH1B3 inh: blocks human PAF acetylhydrolase 1B catalytic subunit 3 | Q15102 | recombinant PAFAH1B3, FP-rhodamine probe, fluorescence polarization | inhibition, % at 3.39 µM | 0.28% of 340,000 active;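 active means inhibition above the screen-wide average of all tested compounds plus 3 SD, cut at about 25% in these data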;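 further: 0% = enzyme with DMSO only and 100% = wells lacking PAFAH1B3 protein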
Target sequence (Q15102 whole entry, looked up): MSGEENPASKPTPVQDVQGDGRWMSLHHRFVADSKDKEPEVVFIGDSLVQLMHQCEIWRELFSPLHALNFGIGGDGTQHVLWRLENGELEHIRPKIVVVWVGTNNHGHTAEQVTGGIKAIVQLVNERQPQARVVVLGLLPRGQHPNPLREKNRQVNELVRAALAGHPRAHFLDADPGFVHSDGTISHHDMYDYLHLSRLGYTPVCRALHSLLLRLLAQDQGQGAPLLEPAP
UCH37 DUB inh: human UCH37 deubiquitinating enzyme inhibition; purified proteasome/UCH37, Ub-AMC cleavage fluorescence; inhibition, % (concentration not given with the values); 0.33% of 330,000 active;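 active means mean inhibition over replicate wells above about 20%, limit read from the data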;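 further: 0% = compound-free wells with enzyme and 100% = wells lacking proteasome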
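assay system = human UCH37 enzyme supplied as purified proteasome complex | amount = proteasome at 0.15 nM in the dispensed enzyme solution | schedule = 30 min compound-proteasome preincubation then 25 min substrate reaction, room temperature | measured by = fluorescence, ex 355 nm, em 460 nm | benchmarks = no-proteasome wells (full inhibition) and compound-free wells (no inhibition)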
PAFAH2 FP inh: inhibitors of human PAFAH2 | inhibition, % at 3.39 µM | recombinant PAFAH2, FP-rhodamine activity probe, fluorescence polarization | 0.99% of 340,000 active;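 active means inhibition above the mean over all tested compounds plus 3 SD, cut at about 30% in these data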;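 further: inhibitors block probe labeling of enzyme so polarization drops; 0% = enzyme with DMSO and 100% = wells lacking PAFAH2 protein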
PAFAH1B2 inh: blocks human PAF acetylhydrolase 1b catalytic subunit 2; P68402; recombinant PAFAH1B2, FP-rhodamine activity probe, fluorescence polarization; inhibition, % at 3.39 µM; 1.2% of 340,000 active; AID 492953;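 active means inhibition above the mean of all tested compounds plus 3 SD, cut at about 24% in these data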;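 further: 0% = enzyme with DMSO and 100% = wells lacking PAFAH1B2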
pPAFAH inh: inhibitors of human plasma PAF acetylhydrolase (pPAFAH); AID 463082; 1.5% of 330,000 active; Q13093; inhibition, % at 3.39 µM; recombinant pPAFAH, FP-rhodamine probe fluorescence polarization;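 active means inhibition above the mean inhibition across the screen plus 3 SD, cut at about 25% in these data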;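 further: inhibitors block binding of the rhodamine activity-based probe so polarization drops; 0% = enzyme with DMSO and 100% = wells lacking pPAFAH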
Target sequence (Q13093 whole entry, looked up): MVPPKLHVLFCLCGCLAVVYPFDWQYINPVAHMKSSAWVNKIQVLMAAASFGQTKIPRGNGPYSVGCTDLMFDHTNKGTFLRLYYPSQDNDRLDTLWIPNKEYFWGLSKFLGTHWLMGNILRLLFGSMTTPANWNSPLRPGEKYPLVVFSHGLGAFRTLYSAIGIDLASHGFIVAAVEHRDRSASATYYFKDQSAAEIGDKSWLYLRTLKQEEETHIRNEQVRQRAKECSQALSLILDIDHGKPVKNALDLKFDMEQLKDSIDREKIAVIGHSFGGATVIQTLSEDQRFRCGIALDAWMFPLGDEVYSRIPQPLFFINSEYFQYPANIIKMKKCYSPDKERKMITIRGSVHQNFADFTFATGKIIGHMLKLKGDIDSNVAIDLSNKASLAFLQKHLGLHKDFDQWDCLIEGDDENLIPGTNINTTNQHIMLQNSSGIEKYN
Numbers without * were called inactive; i = inactive; . = not tested or not shown.

SMILES	GRIN3A LBD mod	PAFAH1B3 inh	UCH37 DUB inh	PAFAH2 FP inh	PAFAH1B2 inh	pPAFAH inh
CC(CC(=O)Nc1cccc(Cl)c1)=NNC(=O)Cc1ccc(Cl)cc1	.	.	1.8	.	.	.
Cc1nc(NC(=O)/C=C/c2ccccc2)sc1C(=O)Nc1cccc(Cl)c1	31.6*	5.7	.	-3.7	-1.0	-21.6
O=C(CSc1nc2c(c(=O)n1-c1ccc(Cl)cc1)SCC2)Nc1nccs1	15.2*	-0.1	0.3	-0.3	3.7	-5.2
COc1cc(NC(=S)N2CCC(C(N)=O)CC2)c(OC)cc1Cl	0.3	-2.3	31.0*	1.8	1.7	1.4
COc1ccc(C(=O)Nc2nnc(SCC(=O)Nc3ccc(NC(C)=O)cc3)s2)c(OC)c1	20.4*	-4.8	-5.9	-9.1	-7.2	2.9
COc1cccc(-c2c(C(=O)N/N=C(\C)c3ccc(Cl)s3)nnn2-c2nonc2N)c1	10.6*	7.6	.	-1.0	1.4	-0.4
S=c1[nH]nc(-c2cccnc2)n1N=Cc1ccc(Br)s1	.	.	0.1	.	.	.
O=C(Nc1cccc(S(=O)(=O)N2CCCCC2)c1)C1CCCC1	21.6*	3.7	-0.9	13.8	2.8	-0.5
CCOC(=O)c1sc(NC(=O)CN(CC(C)C)CC(C)C)c(C(=O)OCC)c1C	1.2	16.2	0.9	0.2	33.0*	3.9
COc1cccc(OC)c1C(=O)OCC(=O)NCc1ccco1	3.6	4.0	3.1	-2.1	7.0	1.5
COc1cccc(NC(=O)Nc2ccc3nsnc3c2)c1	37.3*	4.0	-22.9	-10.3	-3.5	3.2
CCOC(=O)C1Nc2ccccc2C2C(O)C(O)CC12 (stereo not given)	-6.4	37.7*	3.1	12.6	14.2	17.8
CN(C)S(=O)(=O)c1ccc(N2CCCC2)c(C(=O)NCC2CCCCC2)c1	-2.6	4.8	0.9	-0.3	2.9	28.4*
Cc1ccc(C=NNC(=O)c2cccc3ccccc23)o1	.	.	-39.7	.	.	.
Cc1ccc(S(=O)(=O)N(C)CC(=O)OCC(=O)NC(=O)NC(C)C)cc1	0.0	8.1	-0.7	0.3	-3.6	10.2
O=C(O)C(CC(=NO)c1ccc(Br)cc1)P(=O)(c1ccccc1)c1ccccc1 (stereo not given)	.	.	1.5	.	.	.
CC(=NO)c1ccc2c(c1)CC(C)O2 (stereo not given)	.	.	4.0	.	.	.
O=C(C=Cc1cccnc1)c1ccccc1	0.2	8.8	2.1	-1.7	-0.8	.
Cc1ccc(CSc2nnc(CNc3ccc(F)cc3)o2)cc1	-7.2	1.6	4.7	6.5	25.9*	9.0
CC(/C=C/c1ccccc1)=NNC(=O)c1cccc(Br)c1	.	.	2.4	.	.	.
CC(C)c1c(C(=O)NN=Cc2ccncc2)nnn1-c1nonc1N	.	.	2.1	.	.	.
Nc1nonc1-n1nnc(C(=O)NN=Cc2cccs2)c1-c1ccc2c(c1)OCO2	.	.	5.8	.	.	.
CN(Cc1c(C(=O)N/N=C/c2ccccc2F)nnn1-c1nonc1N)c1ccccc1	11.6*	6.3	.	-0.8	4.5	3.8
O=C(NN=C/C=C/c1ccccc1)c1cc(C2CC2)[nH]n1	.	.	7.5	.	.	.
COc1ccc(C=Nn2c(COc3ccccc3)n[nH]c2=S)cc1OC	.	.	6.0	.	.	.
SMILES	GRIN3A LBD mod	PAFAH1B3 inh	UCH37 DUB inh	PAFAH2 FP inh	PAFAH1B2 inh	pPAFAH inh
CCc1ccc(-c2csc(-c3c[nH]c4ccccc34)n2)cc1	38.7*	9.6	-5.2	-5.8	5.4	-22.5
CN(C)Cc1c(C(=O)NN=CC2CC=CCC2)nnn1-c1nonc1N (stereo not given)	.	.	4.3	.	.	.
S=c1[nH]nc(-c2ccco2)n1N=C/C(Cl)=C/c1ccccc1	.	.	4.6	.	.	.
Oc1c(Br)cc(Br)cc1C=Nc1cccc2ncccc12	1.2	8.4	10.9	13.9	3.8	27.8*
O=[N+]([O-])c1ccc(C=NNc2nc(N3CCCCC3)nc(N3CCCCC3)n2)cc1	.	.	2.0	.	.	.
COc1ccc(/C(C)=N/NC(=S)NCCc2ccccc2)c(O)c1	23.4*	12.1	.	6.7	9.7	6.5
Cc1cc(C)n(-c2nc(N(c3ccccc3)c3ccccc3)nc(-n3nc(C)cc3C)n2)n1	34.3*	-0.3	4.1	-7.2	-3.4	1.8
CN(C)c1ccc(C=NNC(=O)c2ccc3c(c2)OCCO3)cc1	.	.	-8.6	.	.	.
O=C(CSc1nc2ccccc2c(=O)n1-c1ccccc1)c1c[nH]c2ccccc12	18.2*	-12.1	.	-11.7	-10.6	-6.6
O=[N+]([O-])c1ccc(-c2cnc(SCc3ccccc3Cl)[nH]2)cc1	13.1*	4.4	0.1	2.0	9.0	13.4
Cc1ccc(C=NNC(=O)Cn2nc(C)c(Br)c2C)o1	.	.	5.7	.	.	.
COc1cccc(C=NNC(=O)C(=O)N2CCCC2)c1	.	.	4.0	.	.	.
CC(=NNC(=O)Cc1c(C)[nH][nH]c1=O)c1ccc(O)cc1	.	.	1.9	.	.	.
CCn1cc2nc(SCC(=O)Nc3ccc(OC)cc3OC)n(Cc3ccc(OC)cc3)c(=O)c2n1	-2.2	9.0	1.2	-0.3	6.6	14.8
CC(C)C[C@H](NC(=O)C1(c2ccccc2)CCN(C(=O)OC(C)(C)C)CC1)C(=O)N1CCC[C@H]1C(=O)O	0.9	11.1	2.4	1.8	3.8	4.1
CC(=NNC(=O)c1cccnc1)c1cccc([N+](=O)[O-])c1	.	.	0.3	.	.	.
Cc1ccc(C=NNC(=O)c2nnn(-c3nonc3N)c2CN(C)C)o1	.	.	10.3	.	.	.
CC1(C)Nc2ccc(O)cc2-c2c1ssc2=S	-27.9	7.3	5.3	9.5	2.9	26.2*
COc1cc(C=Nn2cnnc2)ccc1OCC(=O)Nc1ccc(C)cc1	.	.	-1.2	.	.	.
CSc1nnc(-c2ccncc2)n1N=Cc1cn(-c2ccccc2)nc1-c1ccc(Cl)cc1	.	.	-0.5	.	.	.
O=C(CSCc1ccc(F)cc1)N1CCOCC1	0.9	0.0	1.1	-3.5	-2.0	0.4
O=C1NC(=S)SC1=C1CCCC1	0.9	-0.6	.	4.0	1.8	33.8*
O=[N+]([O-])c1ccc2nc(NS(=O)(=O)c3ccccc3[N+](=O)[O-])sc2c1	14.4*	2.5	12.8	7.8	2.5	7.7
C=CCNC(=O)C1CCN(S(=O)(=O)c2ccc(Br)cc2)CC1	0.9	3.8	6.1	-0.8	33.1*	3.6
CC(=O)Nc1ccc2nc(NC(=O)COc3ccccc3Cl)sc2c1	19.9*	4.2	-1.8	-0.6	-0.4	-4.5
SMILES	GRIN3A LBD mod	PAFAH1B3 inh	UCH37 DUB inh	PAFAH2 FP inh	PAFAH1B2 inh	pPAFAH inh
Oc1ccc(C(Cc2ccccn2)=NNc2ccccc2)c(O)c1	.	.	1.7	.	.	.
Nc1nonc1-n1nnc(C(=O)N/N=C/c2ccccc2Cl)c1CSc1ccccc1	30.4*	.	.	.	.	-7.6
CCOC(=O)CSc1nc2c(sc(=S)n2-c2ccccc2OC)c(=O)n1-c1ccccc1OC	-2.0	-0.7	3.1	-0.2	-3.5	7.8
O=S(=O)(c1ccc(F)cc1)N1CCN(C(=S)NCCc2ccccc2)CC1	-8.5	3.0	7.5	-1.8	24.4*	4.6
O=C1Nc2ccccc2SC(c2ccccc2)C1O (stereo not given)	0.6	0.7	-1.3	12.2	5.7	34.2*
COc1cc(C2C(C#N)=C(N)Oc3c2ccc2ccccc32)ccc1OCC(=O)Nc1cccc(C)c1 (stereo not given)	1.3	-18.4	0.2	-38.6	-18.2	32.9*
